Assay results as given in ChEMBL document CHEMBL4152188, “Design, synthesis and biological evaluation of C(4) substituted monobactams as antibacterial agents against multidrug-resistant Gram-negative bacteria” (Eur J Med Chem, 2018).
In brackets after ≈: the same amount, converted by molar mass.

Legend:
Type in all cases: functional
Escherichia coli [1] = test: Antibacterial activity against extended-spectrum beta-lactamase producing Escherichia coli isolate 212648 after 18 hrs by CLSI broth microdilution method; conditions: isolate 212648, 18 h
Escherichia coli [2] = test: Selectivity index, ratio of MIC for against extended-spectrum beta-lactamase producing Escherichia coli isolate 208687 to MIC for extended-spectrum beta-lactamase producing Escherichia coli isolate 208687 in presence of BPL
Escherichia coli [3] = test: Antibacterial activity against Escherichia coli isolate 210737 after 18 hrs by CLSI broth microdilution method; conditions: isolate 210737, 18 h
Escherichia coli [4] = test: Antibacterial activity against extended-spectrum beta-lactamase producing Escherichia coli isolate 208687 after 18 hrs by CLSI broth microdilution method; conditions: isolate 208687, 18 h
Escherichia coli [5] = test: Antibacterial activity against extended-spectrum beta-lactamase producing Escherichia coli isolate 208687 after 18 hrs in presence of BPL by CLSI broth microdilution method; conditions: isolate 208687, 18 h
Method in brief: (§1)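 CLSI broth microdilution against clinical isolates (ESBL E. coli, KPC-2 MDR K. pneumoniae, IMP-4 MDR P. aeruginosa; five per species). Iron limitation: Mueller-Hinton broth supplemented with 16 mg/liter 2,2'-bipyridyl to complex iron and induce iron uptake systems. Read-out: MIC.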

Escherichia coli [6] = test: Antibacterial activity against Escherichia coli isolate 210737 after 18 hrs in presence of BPL by CLSI broth microdilution method; conditions: isolate 210737, 18 h; method in brief: as §1
Escherichia coli [7] = test: Selectivity index, ratio of MIC for against Escherichia coli isolate 210737 to MIC for Escherichia coli isolate 210737 in presence of BPL
Escherichia coli [8] = test: Antibacterial activity against extended-spectrum beta-lactamase producing Escherichia coli isolate 212648 after 18 hrs in presence of BPL by CLSI broth microdilution method; conditions: isolate 212648, 18 h; method in brief: as §1
Escherichia coli [9] = test: Selectivity index, ratio of MIC for against extended-spectrum beta-lactamase producing Escherichia coli isolate 212648 to MIC for extended-spectrum beta-lactamase producing Escherichia coli isolate 212648 in presence of BPL
Escherichia coli [10] = test: Antibacterial activity against extended-spectrum beta-lactamase producing Escherichia coli isolate 209285 after 18 hrs by CLSI broth microdilution method; conditions: isolate 209285, 18 h
Escherichia coli [11] = test: Antibacterial activity against extended-spectrum beta-lactamase producing Escherichia coli isolate 209285 after 18 hrs in presence of BPL by CLSI broth microdilution method; conditions: isolate 209285, 18 h; method in brief: as §1
Escherichia coli [12] = test: Selectivity index, ratio of MIC for against extended-spectrum beta-lactamase producing Escherichia coli isolate 209285 to MIC for extended-spectrum beta-lactamase producing Escherichia coli isolate 209285 in presence of BPL
Escherichia coli [13] = test: Antibacterial activity against extended-spectrum beta-lactamase producing Escherichia coli isolate 106342 after 18 hrs by CLSI broth microdilution method; conditions: isolate 106342, 18 h
Escherichia coli [14] = test: Antibacterial activity against extended-spectrum beta-lactamase producing Escherichia coli isolate 106342 after 18 hrs in presence of BPL by CLSI broth microdilution method; conditions: isolate 106342, 18 h; method in brief: as §1
Escherichia coli [15] = test: Selectivity index, ratio of MIC for against extended-spectrum beta-lactamase producing Escherichia coli isolate 106342 to MIC for extended-spectrum beta-lactamase producing Escherichia coli isolate 106342 in presence of BPL
Klebsiella pneumoniae [16] = test: Antibacterial activity against KPC-2 producing Klebsiella pneumoniae isolate 212423 after 18 hrs by CLSI broth microdilution method; conditions: isolate 212423, 18 h
Klebsiella pneumoniae [17] = test: Antibacterial activity against KPC-2 producing Klebsiella pneumoniae isolate 212423 after 18 hrs in presence of BPL by CLSI broth microdilution method; conditions: isolate 212423, 18 h; method in brief: as §1
Klebsiella pneumoniae [18] = test: Selectivity index, ratio of MIC for against KPC-2 producing Klebsiella pneumoniae isolate 212423 to MIC for against KPC-2 producing Klebsiella pneumoniae isolate 212423 in presence of BPL
Klebsiella pneumoniae [19] = test: Antibacterial activity against KPC-2 producing Klebsiella pneumoniae isolate 209632 after 18 hrs by CLSI broth microdilution method; conditions: isolate 209632, 18 h
Klebsiella pneumoniae [20] = test: Antibacterial activity against KPC-2 producing Klebsiella pneumoniae isolate 209632 after 18 hrs in presence of BPL by CLSI broth microdilution method; conditions: isolate 209632, 18 h; method in brief: as §1
Klebsiella pneumoniae [21] = test: Selectivity index, ratio of MIC for against KPC-2 producing Klebsiella pneumoniae isolate 209632 to MIC for against KPC-2 producing Klebsiella pneumoniae isolate 209632 in presence of BPL
Klebsiella pneumoniae [22] = test: Antibacterial activity against KPC-2 producing Klebsiella pneumoniae isolate 209735 after 18 hrs by CLSI broth microdilution method; conditions: isolate 209735, 18 h
Klebsiella pneumoniae [23] = test: Antibacterial activity against KPC-2 producing Klebsiella pneumoniae isolate 209735 after 18 hrs in presence of BPL by CLSI broth microdilution method; conditions: isolate 209735, 18 h; method in brief: as §1
Klebsiella pneumoniae [24] = test: Selectivity index, ratio of MIC for against KPC-2 producing Klebsiella pneumoniae isolate 209735 to MIC for against KPC-2 producing Klebsiella pneumoniae isolate 209735 in presence of BPL
Klebsiella pneumoniae [25] = test: Antibacterial activity against KPC-2 producing Klebsiella pneumoniae isolate 212232 after 18 hrs by CLSI broth microdilution method; conditions: isolate 212232, 18 h
Klebsiella pneumoniae [26] = test: Antibacterial activity against KPC-2 producing Klebsiella pneumoniae isolate 212232 after 18 hrs in presence of BPL by CLSI broth microdilution method; conditions: isolate 212232, 18 h; method in brief: as §1
Klebsiella pneumoniae [27] = test: Selectivity index, ratio of MIC for against KPC-2 producing Klebsiella pneumoniae isolate 212232 to MIC for against KPC-2 producing Klebsiella pneumoniae isolate 212232 in presence of BPL
Klebsiella pneumoniae [28] = test: Antibacterial activity against KPC-2 producing Klebsiella pneumoniae isolate 212229 after 18 hrs by CLSI broth microdilution method; conditions: isolate 212229, 18 h
Klebsiella pneumoniae [29] = test: Antibacterial activity against KPC-2 producing Klebsiella pneumoniae isolate 212229 after 18 hrs in presence of BPL by CLSI broth microdilution method; conditions: isolate 212229, 18 h; method in brief: as §1
Klebsiella pneumoniae [30] = test: Selectivity index, ratio of MIC for against KPC-2 producing Klebsiella pneumoniae isolate 212229 to MIC for against KPC-2 producing Klebsiella pneumoniae isolate 212229 in presence of BPL
Pseudomonas aeruginosa [31] = test: Antibacterial activity against IMP-4 producing Pseudomonas aeruginosa isolate 212886 after 18 hrs by CLSI broth microdilution method; conditions: isolate 212886, 18 h
Pseudomonas aeruginosa [32] = test: Antibacterial activity against IMP-4 producing Pseudomonas aeruginosa isolate 212886 after 18 hrs in presence of BPL by CLSI broth microdilution method; conditions: isolate 212886, 18 h; method in brief: as §1
Pseudomonas aeruginosa [33] = test: Antibacterial activity against IMP-4 producing Pseudomonas aeruginosa isolate 209471 after 18 hrs by CLSI broth microdilution method; conditions: isolate 209471, 18 h
Pseudomonas aeruginosa [34] = test: Antibacterial activity against IMP-4 producing Pseudomonas aeruginosa isolate 209471 after 18 hrs in presence of BPL by CLSI broth microdilution method; conditions: isolate 209471, 18 h; method in brief: as §1
Pseudomonas aeruginosa [35] = test: Antibacterial activity against IMP-4 producing Pseudomonas aeruginosa isolate 208247 after 18 hrs by CLSI broth microdilution method; conditions: isolate 208247, 18 h
Pseudomonas aeruginosa [36] = test: Antibacterial activity against IMP-4 producing Pseudomonas aeruginosa isolate 208247 after 18 hrs in presence of BPL by CLSI broth microdilution method; conditions: isolate 208247, 18 h; method in brief: as §1
Pseudomonas aeruginosa [37] = test: Antibacterial activity against IMP-4 producing Pseudomonas aeruginosa isolate 209321 after 18 hrs by CLSI broth microdilution method; conditions: isolate 209321, 18 h
Pseudomonas aeruginosa [38] = test: Antibacterial activity against IMP-4 producing Pseudomonas aeruginosa isolate 209321 after 18 hrs in presence of BPL by CLSI broth microdilution method; conditions: isolate 209321, 18 h; method in brief: as §1
Pseudomonas aeruginosa [39] = test: Antibacterial activity against IMP-4 producing Pseudomonas aeruginosa isolate 207272 after 18 hrs by CLSI broth microdilution method; conditions: isolate 207272, 18 h
Pseudomonas aeruginosa [40] = test: Antibacterial activity against IMP-4 producing Pseudomonas aeruginosa isolate 207272 after 18 hrs in presence of BPL by CLSI broth microdilution method; conditions: isolate 207272, 18 h; method in brief: as §1

For `CC(C)C(O/N=C(\C(=O)NC1C(=O)N(S(=O)(=O)O)C12CCOCC2)c1csc(N)n1)c1cc(=O)c(O)cn1O` (centres undefined), the MIC (Escherichia coli [1]) was 8 µg/mL (≈ 13.6 µM), the “Selectivity Index” value (Escherichia coli [2]) was 4 and the MIC (Escherichia coli [3]) was 1 µg/mL (≈ 1.7 µM). The MIC (Escherichia coli [4]) was 4 µg/mL (≈ 6.82 µM), the MIC (Escherichia coli [5]) was 1 µg/mL and the MIC (Escherichia coli [6]) was 1 µg/mL. The “Selectivity Index” value (Escherichia coli [7]) was 1, the MIC (Escherichia coli [8]) was 2 µg/mL and the “Selectivity Index” value (Escherichia coli [9]) was 4. The MIC (Escherichia coli [10]) was 16 µg/mL (≈ 27.3 µM), the MIC (Escherichia coli [11]) was 8 µg/mL and the “Selectivity Index” value (Escherichia coli [12]) was 2. The MIC (Escherichia coli [13]) was 8 µg/mL (≈ 13.6 µM), the MIC (Escherichia coli [14]) was 4 µg/mL and the “Selectivity Index” value (Escherichia coli [15]) was 2. The MIC (Klebsiella pneumoniae [16]) was 4 µg/mL (≈ 6.82 µM), the MIC (Klebsiella pneumoniae [17]) was 2 µg/mL and the “Selectivity Index” value (Klebsiella pneumoniae [18]) was 2. The MIC (Klebsiella pneumoniae [19]) was 4 µg/mL (≈ 6.82 µM), the MIC (Klebsiella pneumoniae [20]) was 1 µg/mL and the “Selectivity Index” value (Klebsiella pneumoniae [21]) was 4. The MIC (Klebsiella pneumoniae [22]) was 4 µg/mL (≈ 6.82 µM), the MIC (Klebsiella pneumoniae [23]) was 1 µg/mL and the “Selectivity Index” value (Klebsiella pneumoniae [24]) was 4. For the same molecule, the MIC (Klebsiella pneumoniae [25]) was 2 µg/mL (≈ 3.41 µM), the MIC (Klebsiella pneumoniae [26]) was 0.06 µg/mL and the “Selectivity Index” value (Klebsiella pneumoniae [27]) was 32. The MIC (Klebsiella pneumoniae [28]) was 8 µg/mL (≈ 13.6 µM), the MIC (Klebsiella pneumoniae [29]) was 1 µg/mL and the “Selectivity Index” value (Klebsiella pneumoniae [30]) was 8. The MIC (Pseudomonas aeruginosa [31]) was > 64 µg/mL, the MIC (Pseudomonas aeruginosa [32]) was > 64 µg/mL and the MIC (Pseudomonas aeruginosa [33]) was > 64 µg/mL. For the same molecule, the MIC (Pseudomonas aeruginosa [34]) was > 64 µg/mL, the MIC (Pseudomonas aeruginosa [35]) was > 64 µg/mL and the MIC (Pseudomonas aeruginosa [36]) was 64 µg/mL. For the same molecule, the MIC (Pseudomonas aeruginosa [37]) was > 64 µg/mL, the MIC (Pseudomonas aeruginosa [38]) was > 64 µg/mL and the MIC (Pseudomonas aeruginosa [39]) was > 64 µg/mL. The MIC (Pseudomonas aeruginosa [40]) was 64 µg/mL.

Work on `C[C@@H](O)[C@H]1C(=O)N2C(C(=O)O)=C(S[C@@H]3CN[C@H](C(=O)N(C)C)C3)[C@H](C)[C@H]12` [MEROPENEM] yielded an MIC (Escherichia coli [1]) of 8 µg/mL (≈ 20.9 µM), an MIC (Escherichia coli [3]) of 0.125 µg/mL (≈ 0.326 µM) and an MIC (Escherichia coli [4]) of 0.125 µg/mL (≈ 0.326 µM). The MIC (Escherichia coli [10]) was 1 µg/mL (≈ 2.61 µM), the MIC (Escherichia coli [13]) was 8 µg/mL (≈ 20.9 µM) and the MIC (Klebsiella pneumoniae [25]) was > 64 µg/mL. For the same molecule, the MIC (Klebsiella pneumoniae [28]) was > 64 µg/mL, the MIC (Pseudomonas aeruginosa [33]) was 32 µg/mL (≈ 83.4 µM) and the MIC (Pseudomonas aeruginosa [35]) was 32 µg/mL (≈ 83.4 µM).
